Screening data: PubChem BioAssay, several laboratories
In the library only some 3% were active in any assay of this set; here they are far more common.
PKD1 inh = PKD1 (human) kinase inhibition; PKD1 kinase fluorescence polarization assay; inhibition, % (concentration not given with the values); Q15139; AID 797; actives 0.056% (n = 200,000); in the data active = inhibition above about 50%
Target sequence (Q15139 whole entry, looked up): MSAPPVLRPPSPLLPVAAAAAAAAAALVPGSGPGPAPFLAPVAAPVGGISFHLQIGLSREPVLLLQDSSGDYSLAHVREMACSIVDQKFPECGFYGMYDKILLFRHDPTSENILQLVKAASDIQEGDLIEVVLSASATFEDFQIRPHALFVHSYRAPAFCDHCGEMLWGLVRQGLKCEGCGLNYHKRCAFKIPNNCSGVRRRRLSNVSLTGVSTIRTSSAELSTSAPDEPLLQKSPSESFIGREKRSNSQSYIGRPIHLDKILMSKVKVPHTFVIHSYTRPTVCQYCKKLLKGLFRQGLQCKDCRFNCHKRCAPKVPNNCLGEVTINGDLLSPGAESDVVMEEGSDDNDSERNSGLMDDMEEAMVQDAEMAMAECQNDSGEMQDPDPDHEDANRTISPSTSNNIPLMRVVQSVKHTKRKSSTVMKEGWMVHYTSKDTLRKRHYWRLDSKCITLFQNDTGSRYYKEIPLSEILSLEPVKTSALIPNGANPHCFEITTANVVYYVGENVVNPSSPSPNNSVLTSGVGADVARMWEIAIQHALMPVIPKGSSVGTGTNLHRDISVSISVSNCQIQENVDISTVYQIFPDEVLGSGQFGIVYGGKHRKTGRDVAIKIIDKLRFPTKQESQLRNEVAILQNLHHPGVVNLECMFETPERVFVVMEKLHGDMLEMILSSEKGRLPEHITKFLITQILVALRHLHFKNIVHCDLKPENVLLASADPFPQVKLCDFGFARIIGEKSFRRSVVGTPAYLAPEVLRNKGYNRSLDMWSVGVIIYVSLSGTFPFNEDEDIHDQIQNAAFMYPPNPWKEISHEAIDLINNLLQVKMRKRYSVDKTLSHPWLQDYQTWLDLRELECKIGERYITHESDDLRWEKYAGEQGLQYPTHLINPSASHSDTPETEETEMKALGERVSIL
Cl transport mod = modulates chloride dependent transport by human KCC2 | Q9H2X9 | KCC2 cells, thallium flux FluoZin-2 fluorescence | B-score of Tl+ flux slope (higher = more flux/activation; lower = inhibition) at 10 µM | actives 2.2% (n = 190,000) | AID 1456;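 active = thallium flux slope and its plate-corrected score both differing from the plate sample mean at a set confidence after two filtering rounds, in either direction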;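 note: slope of fluorescence scaled to starting intensity during 10 to 20 s after thallium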
ROMK primary = human ROMK K+ channel modulation, primary screen | B-score at 10 µM | actives 2% (n = 130,000) | AID 1918 | Tet-inducible ROMK, thallium flux fluorescence; actives lie on both sides | P48048;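 active = signal ratio slope over the read window, or its plate-corrected B-score, at least 3 SD from the plate mean, either direction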;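 note: B-score of the F/F0 ratio slope over 7 to 12 s after thallium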
Rad51 HR inh = Rad51 (human) homologous recombination inhibition; hRad51 DNA strand exchange, fluorescence dequenching; inhibition, % at 10 µM; actives 0.085% (n = 200,000); AID 1385;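 active = inhibition above 40% at the single screening dose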;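 note: 0% = DMSO control wells and 100% = blanks with heterologous ssDNA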
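Test system: preformed human Rad51 ssDNA filaments. Compound dosing: single dose, 10 µM final compound. Incubation: filaments 15 min 37 °C, then compound 30 min. Technique: FRET fluorescence dequenching, excitation 485 nm, emission 520 nm. Read-out basis: percent inhibition from fluorescence, normalised to plate control and blank means. Benchmarks: plate controls and plate blanks.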
ROMK hit retest = confirmation of human ROMK potassium channel modulators; shares compounds with ROMK primary; ROMK thallium flux, fluorescence ratio; active compounds read low; normalized thallium flux (F/F0 slope) at 10 µM; actives 54% (n = 3,000); AID 1917;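 active = Flux at 10 µM at least 3 SD below or above vehicle control mean in one or both replicates; inconclusive = no clear call, values can overlap the other calls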
Active calls of the source: *; i = inactive; u = inconclusive; x = no result given.

SMILES	PKD1 inh	Cl transport mod	ROMK primary	Rad51 HR inh	ROMK hit retest
CCn1c(SCC(=O)Nc2nc3ccc(OC)cc3s2)nc2c1c(=O)n(C)c(=O)n2C	18.2	-1.64	x	5.5	u
O=C(c1ccc(Cn2c(=S)[nH]c3ccccc3c2=O)cc1)N1CCN(c2ccccn2)CC1	-0.8	-1.35	0.503	-23.9	x
Cc1sc(NC(=O)C2CC=CCC2C(=O)O)c(C(=O)OC(C)C)c1C (stereo not given)	5.0	-1.44	0.0569	-7.3	x
Cn1c(=O)n(C)c2cc(NS(=O)(=O)c3ccc4c(c3)CCCC4)ccc21	0.6	x	-2.03*	4.5	u
CN1CC=C2C(C#N)=C(N)C(C#N)(C#N)[C@H](c3cccc(Cl)c3)C2C1 (stereo not given in full)	-0.7	-0.01	-3.78*	-34.5	0.0449*
Cc1ccc(NC(=O)CCN2CCN(C/C=C/c3ccccc3)CC2)cc1	-9.8	0.0812	x	6.5	x
Cc1ccc(OCCCC(=O)NCc2ccco2)cc1	-9.6	x	x	-10.8	x
CCn1c(SCC(=O)Nc2cccc(C)c2)nc2nc3c(cc2c1=O)COC(C)(C)C3	x	0.0323	x	2.3	x
Cc1cc(N2CCCCC2)nc(NCc2ccccc2)n1	4.3	-0.51	x	-2.0	0.0653*
O=S(=O)(CS(=O)(=O)c1ccc(Cl)cc1)c1ccc(Cl)cc1	x	0.0868	-1.04	21.7	x
Cc1cc(C(=O)COc2ccc(F)cc2Br)c(C)n1C	7.3	-0.802	-1.86*	3.2	u
COCCCNC(=S)Nc1ccc(CC(=O)O)cc1	-7.1	0.438	x	-21.8	x
CCOC(=O)c1c(C)n(C)c2ccc(OCC(O)CN(CC)CC)cc12 (stereo not given)	-7.0	-1.38	x	-6.7	x
CC(=O)NCCNC(=O)[C@H](Cc1ccccc1)NC(=O)c1cccs1	3.6	2.7	2.36*	x	0.0777
CC1(C)C2CC=C(/C=N/NC(=S)Nc3cccnc3)C1C2 (stereo not given)	-0.8	1.31	-3.1*	7.6	0.0779
C/C(=N\NC(=O)C1CC1)c1ccccc1O	-1.4	-0.408	-0.325	4.4	x
CSc1cccc(NC(=O)C2CCCN2S(=O)(=O)c2ccc(Br)s2)c1 (stereo not given)	-5.8	-1.92	-3.07*	-8.9	0.0613*
O=c1[nH]c(CSc2nc3ccccc3[nH]2)nc2c1cnn2-c1ccccc1	-7.5	-1.05	-3.44*	3.8	0.0529*
c1ccc(Cn2c(-c3cncs3)nc3ccccc32)cc1	-2.7	-0.199	-2.49*	-1.8	0.06*
CCCCN1C(=O)C(=O)N(CC(=O)NC2CCCc3ccccc32)C1=O (stereo not given)	5.1	0.823	0.363	-1.2	x
COc1cccc(C(=O)OCC(=O)Nc2cc(C)c(C)cc2[N+](=O)[O-])c1	-6.3	0.245	0.908	-3.8	x
O=C(Nc1ccc2ccccc2c1)N1CCN(c2ncccc2C(F)(F)F)CC1	-0.6	-2.12	-3.93*	6.0	0.0617*
CCC(CC)C(=O)Nc1c2cnn(-c3ccccc3)c2nc(=O)n1-c1ccccc1	-6.0	-2.96	-4.97*	x	0.0515*
COc1ccc(/C=C/C(=O)NCC(=O)N2CCC(N(C)CCN3CCOCC3)CC2)cc1OC	-2.5	0.447	0.25	2.9	x
CCN(CC(=O)Nc1cc(OC)ccc1OC)Cc1nc2ccccc2c(=O)[nH]1	-11.1	-0.0268	2.77*	-40.6	0.0696
SMILES	PKD1 inh	Cl transport mod	ROMK primary	Rad51 HR inh	ROMK hit retest
O=C(Cn1c2ccccc2c2nc3n(c(=O)c21)CCS3)Nc1ccccc1C(F)(F)F	-3.1	1.02	-3.2*	22.6	0.0685*
CCCC1(C(=O)OCC)NC(c2ccc(O)cc2)C2C(=O)N(c3ccc4c(c3)OCCO4)C(=O)C21 (stereo not given)	-4.1	1.57	1.17*	-10.5	0.0748
CCN1CCN(c2c(/C=C3\SC(=S)N(Cc4ccco4)C3=O)c(C)c(C#N)c(=O)n2C)CC1	x	-0.368	x	x	0.0483*
Fc1cccc(CN2CCN(c3nc4nonc4nc3NC3CC3)CC2)c1	-0.6	-0.416	0.204	-33.1	x
O=C(NCCN1C(=O)S/C(=C\c2cccs2)C1=O)c1ccc(=O)[nH]c1	6.8	0.957	-0.0494	-4.1	x
Cc1cn2c(N)c(C=C3C=C(Cl)C(=O)C(Cl)=C3)c(=O)nc2s1	-8.8	i	-6.15*	i	0.025*
CCC(=O)N(CCc1ccc(S(N)(=O)=O)cc1)C1CC(=O)N(c2ccc(OC)cc2)C1=O (stereo not given)	-8.8	-0.596	0.675	25.1	x
Cc1ccc(-c2ccc(SCC(=O)N3CCCc4ccccc43)nn2)cc1	8.6	-2.26	x	10.4	x
Cc1ccc(C(=O)Nc2cccc(C(F)(F)F)c2)cc1NC(=O)c1csc(-c2ccncc2)n1	x	-0.148	x	1.5	x
COc1cc(-c2nc3cnccn3c2Nc2ccc(C)cc2)ccc1O	-0.3	x	-3.4*	-7.3	0.0655*
Cc1ccc(NC(=O)CCC(=O)N/N=C/C=C/c2ccccc2)cc1	-4.8	0.333	0.347	5.8	x
COCCn1c(=NC(=O)CSCC(=O)Nc2cc(C)on2)sc2cc(C(=O)OC)ccc21	-15.6	-0.377	-0.051	x	0.0791
CCOC(=O)c1sc(=NC(=O)c2ccccc2)n(C)c1C	-8.1	0.323	-1.29	-0.5	x
Clc1ccc(COc2cccc(CNCc3ccncc3)c2)cc1	2.5	-1.01	-3.79*	x	0.0708
S=c1[nH]nc(Cn2cnc3ccccc32)n1-c1ccccc1	-1.9	0.994	0.0719	0.6	x
O=C(/C=N/O)Nc1ccc2sc3ccccc3c2c1	x	-0.66	-2.79*	9.9	0.0638*
COc1cc(/C=C2\SC(=S)N(NS(=O)(=O)c3ccccc3)C2=O)ccc1O	x	-3.24	x	x	0.0412*
Cc1cc(/C=N/NC(=O)C(O)(c2ccccc2)c2ccccc2)c(C)n1-c1ccccc1	-2.0	-0.612	2.74*	x	0.097*
S=C1NC2CCCCC2N1 (stereo not given)	-0.4	0.294	0.196	2.7	x
Cn1nc(Oc2ncc(C(F)(F)F)cc2Cl)cc1C(F)(F)F	-3.8	0.133	-0.402	-12.5	x
COC(=O)c1c(C)[nH]c(C(=O)CSc2ncnc3sc(-c4ccccc4)cc23)c1C	2.7	2.18	-0.0172	-8.1	x
Cc1cccc(OCC(O)Cn2c(=N)n(CCN3CCCCC3)c3ccccc32)c1 (stereo not given)	0.0	x	-7.64*	-2.3	0.0486*
CCCN1C(=O)/C(=C/c2ccncc2)SC1=S	-11.5	0.126	-2.84*	-1.5	0.0444*
Cc1ccccc1-n1c(=O)c2c(n3cnnc13)-c1ccccc1CC21CCCCC1	-9.9	-0.813	x	7.5	x
CCCn1nc(C(=O)Nc2nc3ccccc3[nH]2)c2ccccc2c1=O	-6.3	-0.79	0.0246	-17.5	x
CCn1nc(C(=O)OCc2cccc(S(=O)(=O)N(C)C)c2)c2ccccc2c1=O	x	-1.13	x	-51.4	u
Cc1occc1C(=O)NNC(=O)Nc1ccc([N+](=O)[O-])cc1	-1.3	-0.918	0.0531	18.8	x
COc1cc2c(cc1OC)CN(CCC(=O)c1ccc(Br)cc1)CC2	5.1	0.18	-4.04*	4.2	u
CCOc1ccccc1N1CCN(C(=O)Nc2cccc(Cl)c2)CC1	-10.2	-1.79	-3.09*	-0.2	0.0731
COC(=O)C(Cc1ccc(O)cc1)NC(=O)c1ccccc1 (stereo not given)	-0.7	x	-0.115	-2.1	x
